The record followed here is ChEMBL document CHEMBL2169742, “Design, synthesis, and biological evaluation of novel transrepression-selective liver X receptor (LXR) ligands with 5,11-dihydro-5-methyl-11-methylene-6H-dibenz[b,e]azepin-6-one skeleton” (J Med Chem, 2012).

The target of data set [1] is T1, Bile acid receptor (Homo sapiens) (UniProt Q96RI1).
T1 sequence (whole entry): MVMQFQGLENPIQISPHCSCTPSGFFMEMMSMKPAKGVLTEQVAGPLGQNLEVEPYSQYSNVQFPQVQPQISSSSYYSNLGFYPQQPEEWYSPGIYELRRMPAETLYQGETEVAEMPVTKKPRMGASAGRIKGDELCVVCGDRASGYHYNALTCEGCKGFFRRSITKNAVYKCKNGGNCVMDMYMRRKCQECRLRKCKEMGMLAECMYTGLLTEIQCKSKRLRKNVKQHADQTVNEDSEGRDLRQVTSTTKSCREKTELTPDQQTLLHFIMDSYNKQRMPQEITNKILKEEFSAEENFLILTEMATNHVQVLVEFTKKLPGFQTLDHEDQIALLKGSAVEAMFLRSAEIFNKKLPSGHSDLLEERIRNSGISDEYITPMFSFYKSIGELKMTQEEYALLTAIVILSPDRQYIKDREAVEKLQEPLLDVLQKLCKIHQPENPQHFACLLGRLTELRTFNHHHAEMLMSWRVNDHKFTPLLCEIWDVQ
In words: Agonist activity at human Gal4-fused FXR assessed as luciferase activity at 0.03 to 10 uM by reporter gene assay. In kind it is functional.

A short description of data set [2]: Transrepressional activity at LXR in C57BL/6J mouse peritoneal macrophages assessed as inhibition of LPS-induced IL-6 mRNA expression at 10 uM incubated for 6 hr prior to LPS-challenge measured after 18 hrs by RT-PCR analysis. The method, boiled down:
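Thioglycollate-elicited peritoneal macrophages (wild-type C57BL/6J or LXRα-null, 8–10 weeks) were plated at 4 × 10⁶/well and pretreated with compound 6 h before LPS 100 ng/mL. Cells were harvested after 18 h. il-6 and il-1β mRNA were measured by real-time quantitative PCR, normalized to GAPDH.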

The target in data set [3] is T2, Oxysterols receptor LXR-alpha (Homo sapiens) (UniProt Q13133).
T2 sequence (whole entry): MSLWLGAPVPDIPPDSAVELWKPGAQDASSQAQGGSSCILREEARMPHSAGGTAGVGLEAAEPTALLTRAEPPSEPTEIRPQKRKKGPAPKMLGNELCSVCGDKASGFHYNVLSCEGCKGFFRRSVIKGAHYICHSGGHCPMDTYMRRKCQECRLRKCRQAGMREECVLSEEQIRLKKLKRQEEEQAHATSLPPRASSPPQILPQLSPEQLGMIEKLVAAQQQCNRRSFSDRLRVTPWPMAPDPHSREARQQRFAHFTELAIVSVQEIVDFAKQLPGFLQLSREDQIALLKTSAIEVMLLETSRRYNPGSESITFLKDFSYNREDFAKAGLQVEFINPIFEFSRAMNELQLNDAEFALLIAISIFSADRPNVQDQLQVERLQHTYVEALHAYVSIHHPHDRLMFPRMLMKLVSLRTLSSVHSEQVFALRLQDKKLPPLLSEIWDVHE
The data set is described as follows: Transactivational antagonist activity at human LXRalpha transfected in HEK293 cells coexpressing CMX-Gal4N-SMRT assessed as SMRT recruitment after 16 hrs by reporter gene assay. The class given is functional, cell-based. The method, boiled down: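 Mammalian two-hybrid in HEK293 cells by calcium phosphate cotransfection: CMX-VP16N-hLXRα, Gal4N-fused SRC1, DRIP205, NCoR or SMRT (15 ng), tk-MH100×4-luc (50 ng) and CMX-β-gal (10 ng). Compound or DMSO added 8 h after transfection for 16 h. Luciferase was normalized to β-galactosidase, in triplicate.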
(In general: A reporter such as luciferase makes a cellular process visible.)

Data set [4] has as its target T3, Oxysterols receptor LXR-beta (Homo sapiens, UniProt P55055).
T3 sequence (P55055 whole entry): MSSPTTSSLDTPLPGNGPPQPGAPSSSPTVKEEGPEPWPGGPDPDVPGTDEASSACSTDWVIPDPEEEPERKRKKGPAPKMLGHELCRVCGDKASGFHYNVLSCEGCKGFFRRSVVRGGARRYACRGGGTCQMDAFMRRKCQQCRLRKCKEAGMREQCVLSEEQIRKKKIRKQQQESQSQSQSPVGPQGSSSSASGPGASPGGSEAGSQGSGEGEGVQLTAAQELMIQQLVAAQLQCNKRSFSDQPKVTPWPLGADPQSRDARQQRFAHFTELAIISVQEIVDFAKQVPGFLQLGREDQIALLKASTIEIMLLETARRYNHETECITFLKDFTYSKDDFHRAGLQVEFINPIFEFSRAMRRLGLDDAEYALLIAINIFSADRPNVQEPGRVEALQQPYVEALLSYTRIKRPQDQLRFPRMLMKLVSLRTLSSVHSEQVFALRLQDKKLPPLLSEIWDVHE
In words: Transactivational agonist activity at human LXRbeta transfected in HEK293 cells expressing CMX-Gal4N assessed as luciferase activity at 30 uM after 16 hrs by reporter gene assay. The class given is cell-based. The following applies: hek293, 16 h.

The target in data set [5] is T3, Oxysterols receptor LXR-beta. The data set is described as follows: Transactivational antagonist activity at human LXRbeta transfected in HEK293 cells expressing CMX-Gal4N assessed as inhibition of T1317-induced luciferase activity after 16 hrs by reporter gene assay. The class given is functional, cell-based.
Data set [6] has as its target T1, Bile acid receptor (Homo sapiens). The data set is described as follows: Antagonist activity at human Gal4-fused FXR assessed as inhibition of chenodeoxycholic acid-induced luciferase activity at 0.03 to 10 uM by reporter gene assay. The class given is functional.
Data set [7] addresses T4, Retinoic acid receptor RXR-alpha (Homo sapiens) (UniProt P19793).
T4 sequence (whole entry): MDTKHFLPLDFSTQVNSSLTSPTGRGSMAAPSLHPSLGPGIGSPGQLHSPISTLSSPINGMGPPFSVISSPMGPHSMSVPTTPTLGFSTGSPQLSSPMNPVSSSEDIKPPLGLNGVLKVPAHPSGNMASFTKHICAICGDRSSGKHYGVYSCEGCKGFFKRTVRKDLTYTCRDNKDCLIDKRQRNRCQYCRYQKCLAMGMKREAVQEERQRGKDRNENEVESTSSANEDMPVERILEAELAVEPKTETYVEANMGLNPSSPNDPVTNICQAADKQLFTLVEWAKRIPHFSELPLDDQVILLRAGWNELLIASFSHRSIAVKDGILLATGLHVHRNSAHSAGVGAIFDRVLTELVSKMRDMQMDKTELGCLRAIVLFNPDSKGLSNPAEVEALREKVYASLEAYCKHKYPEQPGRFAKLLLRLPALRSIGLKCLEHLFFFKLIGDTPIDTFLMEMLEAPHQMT
In words: Antagonist activity at human Gal4-fused RXRalpha assessed as inhibition of SR11215-induced luciferase activity at 0.1 to 10 uM by reporter gene assay. The class given is functional.

Active and inactive are the calls of the source. No cut-off for these calls is given here.

By IC50 is commonly meant the concentration that gives 50% inhibition. Turning to `C=C1c2ccccc2C(=O)N(C)c2ccc(CC)cc21`, in data set [1], the outcome was inactive. Also, the inhibition result in data set [2] was “Active”. The Activity entry in data set [3] was “Dose-dependent effect”; in data set [4], “Not Active”. The IC50 in data set [5] is more than 30 µM. The inhibition result in data set [6] and in data set [7] was “inactive” in each case.
